We go through 3 molecules from ChEMBL document CHEMBL1128502, “Aziridine analogs of [[trans-(epoxysuccinyl)-L-leucyl]amino]-4-guanidinobutane (E-64) as inhibitors of cysteine proteases” (J Med Chem, 1995).

Assay [1] deals with T1, Papain (Carica papaya) (UniProt P00784).
T1 sequence (whole entry): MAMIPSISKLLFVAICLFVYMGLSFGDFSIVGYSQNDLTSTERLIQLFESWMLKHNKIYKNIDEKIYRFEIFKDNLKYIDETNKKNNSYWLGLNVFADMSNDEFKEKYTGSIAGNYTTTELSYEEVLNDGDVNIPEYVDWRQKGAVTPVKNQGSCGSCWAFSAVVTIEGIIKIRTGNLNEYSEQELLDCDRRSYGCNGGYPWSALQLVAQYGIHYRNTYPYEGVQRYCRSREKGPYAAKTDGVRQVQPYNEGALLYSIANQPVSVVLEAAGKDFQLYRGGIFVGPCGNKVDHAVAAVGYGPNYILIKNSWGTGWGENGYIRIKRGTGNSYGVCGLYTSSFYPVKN
The experiment in a line: Second order rate constant for the inactivation of papain at pH 6.5 was reported. In outline:
(§1)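 Inactivation of cysteine protease was followed at 25 °C in 50 mM buffer with 0.2 M NaCl, 5 mM EDTA, 1 mM DTT and 10% acetonitrile. Buffers were citrate for pH 3.0–5.7, phosphate for pH 5.7–7.9 and borate for pH 7.9–9.0. The second-order constant kinac/Ki was obtained by the Tian and Tsou method.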

The target in assay [2] is Procathepsin L (Homo sapiens) (UniProt P07711). The experiment in a line: Second order rate constant for the inactivation of cathepsin L at pH 6.5 was reported. In outline: as §1
Assay [3] concerns the target T1, Papain (Carica papaya). Description: Second order rate constant for the inactivation of papain at pH 6.5 was reported; No time dependent inhibition observed. In outline:
as §1

The target of assay [4] is Cathepsin B (Rattus norvegicus) (UniProt P00787). Description: Second order rate constant for the inactivation of cathepsin B at pH 6.0 was reported.
Assay [5] has the same target. Description: Second order rate constant for the inactivation of cathepsin B at pH 6.0 was reported; No time dependent inhibition observed. In short, it runs like this:
as §1

The target in assay [6] is Procathepsin L (Homo sapiens) (UniProt P07711). The experiment in a line: Second order rate constant for the inactivation of cathepsin L at pH 5.5 was reported. In short, it runs like this: as §1

Structures are written as SMILES.

Sequence of Cathepsin B (Rattus norvegicus) (P00787 80-333 limits assumed): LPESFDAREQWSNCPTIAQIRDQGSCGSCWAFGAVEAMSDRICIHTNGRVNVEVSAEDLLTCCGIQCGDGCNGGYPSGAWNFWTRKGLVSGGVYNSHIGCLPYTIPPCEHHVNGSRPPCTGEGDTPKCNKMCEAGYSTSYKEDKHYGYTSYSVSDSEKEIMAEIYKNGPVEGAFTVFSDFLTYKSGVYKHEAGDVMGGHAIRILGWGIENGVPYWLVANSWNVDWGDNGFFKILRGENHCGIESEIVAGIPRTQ
Sequence of Procathepsin L (Homo sapiens) (P07711 114-333 limits assumed): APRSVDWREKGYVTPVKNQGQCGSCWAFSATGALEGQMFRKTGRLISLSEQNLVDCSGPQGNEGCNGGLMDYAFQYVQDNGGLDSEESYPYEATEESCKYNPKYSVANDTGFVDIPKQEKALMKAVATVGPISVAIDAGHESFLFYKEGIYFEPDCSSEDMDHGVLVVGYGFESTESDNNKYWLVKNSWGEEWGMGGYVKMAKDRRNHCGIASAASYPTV

Molecule `CC(C)CNC(=O)[C@H]1N[C@H]1C(=O)O` showed a K inact/Ki on Papain (Carica papaya) [1] of 9.4 M⁻¹ s⁻¹.
In the case of `CC(C)CNC(=O)[C@@H]1N[C@H]1C(=O)N[C@@H](CC(C)C)C(=O)N1CCC[C@H]1C(=O)O`, the K inact/Ki in assay [2] was 50 M⁻¹ s⁻¹; at Papain (Carica papaya) [3], “No inhibition”; in assay [4], 13 M⁻¹ s⁻¹.
Take `CC(C)CNC(=O)[C@@H]1N[C@@H]1C(=O)N[C@@H](CC(C)C)C(=O)N1CCC[C@H]1C(=O)O`: the “K inact/Ki” value is “No inhibition” in assay [5], 6.7 M⁻¹ s⁻¹ in assay [6] and 1.8 M⁻¹ s⁻¹ at Papain (Carica papaya) [1].
